# Measured values published in ChEMBL document CHEMBL1129609, “Synthesis and antiviral activity evaluation of some new aminoadamantane derivatives. 2” (1996).
# Experiments:
# Human alphaherpesvirus 3 [1] = assay: Antiviral activity against TK-VZV virus infected HEL cell lines.; type: functional
# In short: (§1)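 Vero (African green monkey kidney), HeLa (human epithelial) or HEL (human embryonic lung) cell monolayers infected with the virus. Readout is the minimum inhibitory concentration that reduces virus-induced cytopathicity by 50%. Values are averages of at least two separate experiments.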
# HEF [2] = assay: Effects on cell morphology of HEF cell lines.; type: functional; conditions: Homo sapiens
# In short: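 Human embryonic skin-muscle fibroblasts were examined under the microscope for changes in normal cell morphology. The value is the minimum concentration causing a microscopically detectable alteration, averaged from at least two separate experiments.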
# Semliki Forest virus = assay: Antiviral activity against Semliki forest virus infected Vero cell lines.; type: functional; in short: as §1
# Human alphaherpesvirus 2 = assay: Antiviral activity against HSV-2 virus infected HEF cell lines.; type: functional
# In short: (§2)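 Human embryonic fibroblasts, from embryonic lung or embryonic skin-muscle, infected with the virus. Endpoint is the minimum inhibitory concentration that reduces virus-induced cytopathicity by 50%. Values are averages of at least two separate experiments.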
# HEL [3] = assay: Inhibition of HEL cell proliferation.; type: functional; conditions: Homo sapiens
# In short: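 Human embryonic lung fibroblasts were used for the proliferation assay. The value is the concentration that reduces cell proliferation by 50%, averaged from at least two separate experiments.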
# Coxsackievirus B4 [4] = assay: Antiviral activity against Coxsackie B4 virus infected vero cell lines.; type: functional; conditions: Enterovirus B; in short: as §1
# [5] = system: Human immunodeficiency virus 2; assay: Antiviral activity against HIV-2 virus infected CEM cell lines.; type: functional, CCRF-CEM
# [6] = system: Vesicular stomatitis virus; assay: Antiviral activity against vesicular stomatitis virus infected HeLa cell lines.; type: functional; in short: as §1
# Human alphaherpesvirus 1 [7] = assay: Antiviral activity against HSV-1 virus infected HEF cell lines.; type: functional; in short: as §2
# Sindbis virus = assay: Antiviral activity against sindbis virus infected Vero cell lines.; type: functional; in short: as §1
# Human alphaherpesvirus 3 [8] = assay: Antiviral activity against TK+VZV virus infected HEL cell lines.; type: functional; in short: as §1
# MDCK [9] = assay: Antiviral activity of compound was tested against morphology virus infec+ted MDCK cell lines.; type: functional; conditions: Canis lupus familiaris
# Human respirovirus 3 = assay: Antiviral activity against parainfluenza 3 virus infected Vero cell lines.; type: functional; in short: as §1
# [10] = system: Mammalian orthoreovirus 1; assay: Antiviral activity against Reo 1 virus infected vero cell lines.; type: functional; in short: as §1
# Influenza B virus = assay: Antiviral activity against influenza B virus infected MDCK cell lines.; type: functional
# MDCK [11] = assay: Antiviral activity tested against influenza A,H1N1 virus infected MDCK cell lines.; type: functional; conditions: Canis lupus familiaris
# Human alphaherpesvirus 1 [12] = assay: Antiviral activity against TK-HSV-1 virus infected HEF cell lines.; type: functional; in short: as §2
# [13] = system: Human immunodeficiency virus 1; assay: Antiviral activity against HIV-1 virus infected CEM cell lines.; type: functional, CCRF-CEM
# Vaccinia virus = assay: Antiviral activity against vaccinia virus infected HEF cell lines.; type: functional; conditions: Orthopoxvirus vaccinia; in short: as §2
# Vero [14] = assay: Effects on cell morphology of Vero cell lines.; type: functional; conditions: Chlorocebus sabaeus
# In short: (§3)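 HeLa (human epithelial) or Vero (African green monkey kidney) cells were examined under the microscope for changes in normal morphology. The value is the minimum concentration causing a detectable alteration, averaged from at least two separate experiments.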
# Human betaherpesvirus 5 = assay: Antiviral activity against HCMV virus infected HEL cell lines.; type: functional; in short: as §1
# [15] = Antiviral activity against influenza A,H2N2 virus infected MDCK cell lines.; type: functional
# CCRF-CEM [16] = assay: Cytotoxicity against CEM cell lines.; type: functional; conditions: Homo sapiens
# Coxsackievirus B4 [17] = assay: Antiviral activity against Coxsackie B4 virus infected HeLa cell lines.; type: functional; conditions: Enterovirus B; in short: as §1
# Enterovirus C = assay: Antiviral activity against polio 1 virus infected HeLa cell lines.; type: functional; in short: as §1
# [18] = system: Vesicular stomatitis virus; assay: Antiviral activity against vesicular stomatitis virus infected HEF cell lines.; type: functional; in short: as §2
# HeLa [19] = assay: Effects on cell morphology of HeLa cell lines.; type: functional; conditions: Homo sapiens; in short: as §3
# [20] = Antiviral activity against influenza A,H3N2 virus infected MDCK cell lines.; type: functional
# Vero [21] = assay: Antiviral activity of compound was tested against Coxsackie B4 virus infected vero cell lines.; type: functional; conditions: Chlorocebus sabaeus; in short: as §1
# HEF [22] = assay: Antiviral activity of compound was tested against HSV-2 virus infected HEF cell lines.; type: functional; conditions: Homo sapiens; in short: as §2
# HEL [23] = assay: Antiviral activity of compound was tested against HCMV virus infected HEL cell lines.; type: functional; conditions: Homo sapiens; in short: as §1
# Vero [24] = assay: Antiviral activity of compound was tested against reo1 virus infected vero cell lines.; type: functional; conditions: Chlorocebus sabaeus; in short: as §1
# MDCK [25] = assay: Antiviral activity of compound was tested against influenza A,H3N2 virus infected MDCK cell lines.; type: functional; conditions: Canis lupus familiaris
# Vero [26] = assay: Antiviral activity of compound was tested against sindbis virus infected vero cell lines.; type: functional; conditions: Chlorocebus sabaeus; in short: as §1
# CCRF-CEM [27] = assay: Antiviral activity of compound was tested against viability virus infected CEM cell lines.; type: functional; conditions: Homo sapiens
# HEL [28] = assay: Antiviral activity of compound was tested against TK-VZV virus infected HEL cell lines.; type: functional; conditions: Homo sapiens; in short: as §1
# HEL [29] = assay: Antiviral activity of compound was tested against TK+VZV virus infected HEL cell lines.; type: functional; conditions: Homo sapiens; in short: as §1
# HeLa [30] = assay: Antiviral activity of compound was tested against polio-1 virus infected HeLa cell lines.; type: functional; conditions: Homo sapiens; in short: as §1
# HEF [31] = assay: Antiviral activity of compound was tested against vaccinia virus infected HEF cell lines.; type: functional; conditions: Homo sapiens; in short: as §2
# HEF [32] = assay: Antiviral activity of compound was tested against morphology virus infected HEF cell lines.; type: functional; conditions: Homo sapiens
# HEF [33] = assay: Antiviral activity of compound was tested against TK-HSV-1 virus infected HEF cell lines.; type: functional; conditions: Homo sapiens; in short: as §2
# HeLa [34] = assay: Antiviral activity of compound was tested against Coxsackie B4 virus infected HeLa cell lines.; type: functional; conditions: Homo sapiens; in short: as §1
# Vero [35] = assay: Antiviral activity of compound were tested against semliki forest virus infected vero cell lines.; type: functional; conditions: Chlorocebus sabaeus; in short: as §1
# Vero [36] = assay: Antiviral activity of compound was tested against parainfluenza 3,[…] virus infected Vero cell lines.; type: functional; conditions: Chlorocebus sabaeus; in short: as §1
# MDCK [37] = assay: Antiviral activity of compound was tested against influenza […] virus infected MDCK cell lines; type: functional; conditions: Canis lupus familiaris
# CCRF-CEM [38] = assay: Antiviral activity of compound were tested against HIV-2 virus infected CEM cell lines.; type: functional; conditions: Homo sapiens
# CCRF-CEM [39] = assay: Antiviral activity of compound was tested against HIV-1 virus infected CEM cell lines.; type: functional; conditions: Homo sapiens
# Vero [40] = assay: Antiviral activity of compound was tested against morphology virus infected Vero cell lines.; type: functional; conditions: Chlorocebus sabaeus
# HeLa [41] = assay: Antiviral activity of compound was tested against morphology virus infected HeLa cell lines.; type: functional; conditions: Homo sapiens
# MDCK [42] = assay: Antiviral activity of compound was tested against morphology virus infected MDCK cell lines.; type: functional; conditions: Canis lupus familiaris
# HEL [43] = assay: Antiviral activity of compound was tested against proliferation virus infected HEL cell lines.; type: functional; conditions: Homo sapiens
smiles,measurement,setting,value
CCN1CCCC1C12CC3CC(CC(C3)C1)C2 (centres undefined),MIC50,Human alphaherpesvirus 3 [1],> 50 µg/mL
same,MIC50,HEF [2],200 µg/mL
same,MIC50,Semliki Forest virus,> 400 µg/mL
same,MIC50,Human alphaherpesvirus 2,> 100 µg/mL
same,MIC50,HEL [3],> 50 µg/mL
same,MIC50,Coxsackievirus B4 [4],> 400 µg/mL
same,MIC50,[5],> 40 µg/mL
same,MIC50,[6],> 400 µg/mL
same,MIC50,Human alphaherpesvirus 1 [7],> 100 µg/mL
same,MIC50,Sindbis virus,> 400 µg/mL
same,MIC50,Human alphaherpesvirus 3 [8],> 50 µg/mL
same,MIC50,MDCK [9],250 µg/mL
same,MIC50,Human respirovirus 3,> 400 µg/mL
same,MIC50,[10],> 400 µg/mL
same,MIC50,Influenza B virus,60 µg/mL
same,MIC50,MDCK [11],> 34 µg/mL
same,MIC50,Human alphaherpesvirus 1 [12],> 100 µg/mL
same,MIC50,[13],> 40 µg/mL
same,MIC50,Vaccinia virus,> 100 µg/mL
same,MIC50,Vero [14],> 400 µg/mL
same,MIC50,Human betaherpesvirus 5,> 50 µg/mL
same,MIC50,[15],> 14 µg/mL
same,MIC50,CCRF-CEM [16],115 µg/mL
same,MIC50,Coxsackievirus B4 [17],> 400 µg/mL
same,MIC50,Enterovirus C,> 400 µg/mL
same,MIC50,[18],> 100 µg/mL
same,MIC50,HeLa [19],> 400 µg/mL
same,MIC50,[20],58 µg/mL
CCN1CCOCC12C1CC3CC(C1)CC2C3 (centres undefined),MIC50,Vero [21],> 400 µg/mL
same,MIC50,HEF [22],> 400 µg/mL
same,MIC50,HEL [23],> 50 µg/mL
same,MIC50,Vero [24],> 400 µg/mL
same,MIC50,[6],> 400 µg/mL
same,MIC50,Human alphaherpesvirus 1 [7],> 400 µg/mL
same,MIC50,MDCK [25],> 57 µg/mL
same,MIC50,Vero [26],> 400 µg/mL
same,MIC50,CCRF-CEM [27],> 200 µg/mL
same,MIC50,HEL [28],> 50 µg/mL
same,MIC50,HEL [29],> 50 µg/mL
same,MIC50,MDCK [11],> 10 µg/mL
same,MIC50,HeLa [30],> 400 µg/mL
same,MIC50,HEF [31],> 400 µg/mL
same,MIC50,HEF [32],> 400 µg/mL
same,MIC50,HEF [33],> 400 µg/mL
same,MIC50,HeLa [34],> 400 µg/mL
same,MIC50,Vero [35],> 400 µg/mL
same,MIC50,Vero [36],> 400 µg/mL
same,MIC50,[15],10.5 µg/mL
same,MIC50,MDCK [37],> 80 µg/mL
same,MIC50,CCRF-CEM [38],> 200 µg/mL
same,MIC50,CCRF-CEM [39],158 µg/mL
same,MIC50,Vero [40],> 400 µg/mL
same,MIC50,[18],> 400 µg/mL
same,MIC50,HeLa [41],> 400 µg/mL
same,MIC50,MDCK [42],> 250 µg/mL
same,MIC50,HEL [43],> 50 µg/mL
CCCCN1CCCC1C12CC3CC(CC(C3)C1)C2 (centres undefined),MIC50,Human alphaherpesvirus 3 [1],> 20 µg/mL
same,MIC50,HEF [2],100 µg/mL
same,MIC50,Semliki Forest virus,> 100 µg/mL
same,MIC50,Human alphaherpesvirus 2,> 40 µg/mL
same,MIC50,HEL [3],> 50 µg/mL
same,MIC50,Coxsackievirus B4 [4],> 100 µg/mL
same,MIC50,[5],> 40 µg/mL
same,MIC50,[6],> 100 µg/mL
same,MIC50,Human alphaherpesvirus 1 [7],> 40 µg/mL
same,MIC50,Sindbis virus,> 100 µg/mL
same,MIC50,Human alphaherpesvirus 3 [8],> 50 µg/mL
same,MIC50,MDCK [9],250 µg/mL
same,MIC50,Human respirovirus 3,> 100 µg/mL
same,MIC50,[10],> 100 µg/mL
same,MIC50,Influenza B virus,> 80 µg/mL
same,MIC50,MDCK [11],4 µg/mL
same,MIC50,Human alphaherpesvirus 1 [12],> 40 µg/mL
same,MIC50,[13],> 40 µg/mL
same,MIC50,Vaccinia virus,> 40 µg/mL
same,MIC50,Vero [14],> 200 µg/mL
same,MIC50,Human betaherpesvirus 5,> 50 µg/mL
same,MIC50,[15],44.5 µg/mL
same,MIC50,CCRF-CEM [16],74 µg/mL
same,MIC50,Coxsackievirus B4 [17],> 100 µg/mL
same,MIC50,Enterovirus C,> 100 µg/mL
same,MIC50,[18],> 40 µg/mL
same,MIC50,HeLa [19],200 µg/mL
same,MIC50,[20],> 100 µg/mL
